These results are taken from PubChem BioAssay.

The nature of assay [1]: S. cerevisiae growth inhibition in permissive medium (OD615), pilot counter-assay for S. cerevisiae lifespan shortening project, permissive growth control (AID 705;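 active = growth inhibition above 25% in both replicates, a cutoff set 3 SD above the mean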). To be noted: OD615, 24 h, at 10 µM, stronger effect = higher value. The gist of the method: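 assay system = Saccharomyces cerevisiae strain carrying genetically modified DeaD replicative-lifespan system | medium = SC raffinose/galactose permissive medium | dosing = 10 µM single dose, 0.25% DMSO | schedule = 24 h compound exposure at 30 °C after 4 h pre-growth | measured by = OD at 615 nm | read-out basis = growth inhibition from lowered OD615 after 24 h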

A short description of assay [2]: S. cerevisiae growth inhibition in restrictive medium, OD615, pilot screen, restrictive growth control, yeast lifespan reduction project (AID 706;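 active = growth inhibition above a set limit, 3 SD over mean compound inhibition, in both replicates, cut at about 43% in these data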;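 also: modified DeaD lifespan yeast strain shifted to restrictive glucose medium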). To be noted: OD615, 48 h, at 10 µM, stronger effect = higher value. An outline of the steps:
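Buffer or medium: CSMM-D glucose medium. Material: genetically modified Saccharomyces cerevisiae, DeaD replicative lifespan assay strain. Times: 48 h compound exposure at 30 °C. Measured by: optical density at 615 nm.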

The nature of assay [3]: doxorubicin toxicity protection in MRP-1 cells – H69AR cells, CellTiter-Glo, duplicate, MRP-1 activator project, pilot screen (AID 807;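 active = viability increase at or above a cutoff of the median across tested compounds plus 3 SD, cut at about 8.5% in these data, passing the limit was not always enough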;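 also: compound pretreatment 18-22 h then 72 h combined with doxorubicin; 0% = doxorubicin alone and 100% = vehicle without doxorubicin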). To be noted: H69AR viability with doxorubicin, CellTiter-Glo luminescence; at 10 µM; stronger effect = higher value. (In ATP-based viability assays light output follows the ATP content of the culture.)
A short description of assay [4]: viability of HCT116 without oncogenic beta-catenin – human colon tumor cells, pilot screen (AID 823;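 active = cell viability at or below a set limit in both duplicate runs, the limit being the all-compound median minus 4 SD, cut at about 23% in these data, passing the limit was not always enough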;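 also: 0% = wells killed by 20 µM Hyamine and 100% = untreated DMSO cell wells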). The conditions noted are these: HCT116 beta-catenin knockout viability, CellTiter-Glo, 60 h; at 10 µM; stronger effect = lower value.
The nature of assay [5]: viability of PTEN-null HCT116 cells – cell-based, HCT116 clonal line, CellTiter-Glo, pilot screen (AID 824;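 active = viability at or below 27.92% in each of two runs, the all-compound median minus 4 SD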;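 also: 0% = 20 µM Hyamine control and 100% = vehicle cell control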). The conditions noted are these: HCT116 PTEN-deleted viability, 60 h, at 10 µM, stronger effect = lower value.
The nature of assay [6]: RAM pathway blockade in budding yeast – dse1pr::URA3 reporter, 5-FOA selection, pilot screen (AID 869;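 active = inhibition over a set limit, the all-compound mean plus 3 SD, in both replicate runs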;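 also: 0% = DMSO wells with no growth and 100% = 10 µM 1-NA-PP1 with full growth; RAM network block rescues cells from 5-FOA so hits raise OD615 growth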). The conditions noted are these: S. cerevisiae dse1pr::URA3 5-FOA growth, OD615, 2 d; at 10 µM; stronger effect = higher value; strain carries analog-sensitive mutant Cbk1 kinase.
A short description of assay [7]: RAM signaling pathway blockade in yeast – S. cerevisiae, Pdr1DBD-CYC8 efflux-inhibited sensitized strain, primary screen (AID 1298).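 Also: 0% = DMSO untreated cells without growth and 100% = 10 µM 1-NA-PP1 full growth; higher means more yeast growth rescued from 5-FOA killing.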 To be noted: S. cerevisiae cbk1-as DSE1-URA3 strain, 5-FOA growth OD615, 2 d; at 50 µM; stronger effect = higher value.

Values without a mark were called inactive. Inconclusive results are not listed. Activity calls are given as the source filed them.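 The calls were made as follows, unless noted: active = RAM network inhibition above 8.4% in each of two replicates, 3 SD over the compound average; inconclusive = above 8.4% inhibition in only one replicate; inactive = 8.4% inhibition or less in each replicate.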

By viability is commonly meant a read-out of living cells in per cent, often relative to untreated cells. In general, inhibition refers to the relative decrease from the control value, in per cent. Take `CCc1cc2c(=O)c(-c3nc4ccccc4n3C)c(C(C)C)oc2c(CN2CCN(C)CC2)c1O`: the growth inhibition was -3.21% in assay [1] and 8.45% in assay [2]. The viability increase in assay [3] was -0.59%. Besides, the viability in assay [4] is 69.4%; in assay [5], 82.8%. Also, the inhibition in assay [6] is 1.74%. The RAM network inhibition in assay [7] was 1.64%.

With `CC1CCN(c2c(NCc3ccc(C(=O)NCC4COc5ccccc5O4)cc3)c(=O)c2=O)CC1` (stereo unspecified), the values for the growth inhibition in assay [1] and in assay [2] were 2.94% and 14.3%, respectively. Besides, the viability increase in assay [3] was -2.96%. Besides, the viability is 86.2% in assay [4] and 96.2% in assay [5]. For the same compound, the inhibition in assay [6] was 0.785%. In assay [7], the RAM network inhibition is 4.87%.

As to `Cc1ccc(C2CC(c3ccccc3C)n3nc(N)nc3N2)cc1` (stereo unspecified), the growth inhibition was 0.605% in assay [1] and -2.86% in assay [2]. For the same compound, the viability increase in assay [3] is -0.57%. Also, the results for the viability in assay [4] and in assay [5] were 84.6% and 83%, respectively. In assay [6], the inhibition was 0.77%. Moreover, in assay [7], the RAM network inhibition is 4.75%.

For `CC1(C)CC(=O)C=C(Nc2ccccc2F)C1`, the growth inhibition in assay [1] was -10.4%; in assay [2] it was -10.5%. Further, the viability increase in assay [3] was -2.25%. The figures for the viability in assay [4] and in assay [5] were 111% and 98.3%, respectively. Besides, in assay [6], the inhibition is -0.01%. For the same compound, the RAM network inhibition in assay [7] was 1.22%.

Turning to `O=C1CCC(=O)N1c1ccc(CSc2nc3ccccc3[nH]2)cc1`, the values for the growth inhibition in assay [1] and in assay [2] were -4.96% and -2.19%, respectively. Also, the viability increase in assay [3] is 0.79%. The viability was 104% in assay [4] and 92.9% in assay [5]. Also, in assay [6], the inhibition was 1.06%. The RAM network inhibition in assay [7] was 2.24%.

With `CCOC(=O)Cc1csc(NC(=O)Nc2ccccc2)n1`, the growth inhibition is -11.8% in assay [1] and -12.1% in assay [2]. Moreover, the viability increase in assay [3] is -0.81%. The viability in assay [4] and in assay [5] was 53.2% each time. The inhibition in assay [6] is 0.665%. The RAM network inhibition in assay [7] was 4.19%.

With `Cc1ccccc1-n1c(Cn2c(=O)sc3ccccc32)nnc1SCC(=O)Nc1nccs1`, the growth inhibition in assay [1] was -3.9%; in assay [2], -13%. The viability increase in assay [3] was -5.13%. Besides, the values for the viability in assay [4] and in assay [5] were 75.2% and 59.9%, respectively. In assay [6], the inhibition was 2.25%. Besides, the RAM network inhibition in assay [7] was 5.86%.

On to `CC(=O)Nc1cccc(N2C(=O)CC(Cc3ccccc3)C2=O)c1` (stereo unspecified), for which the results for the growth inhibition in assay [1] and in assay [2] were -6.24% and -3.32%, respectively. For the same compound, the viability increase in assay [3] was -1.68%. Also, the viability in assay [4] was 91.5%; in assay [5], 89%. The inhibition in assay [6] was 0.52%. Moreover, in assay [7], the RAM network inhibition is 7.45%.

As for `COc1ccc(-c2nnc(NC(=O)c3ccccc3C)o2)cc1`, the growth inhibition is -8.78% in assay [1] and -11.7% in assay [2]. In assay [3], the viability increase was -2.73%. Further, the viability is 27.6% in assay [4] and 25.3% (active) in assay [5]. Besides, the inhibition in assay [6] is 1.86%. The RAM network inhibition in assay [7] was 0.11%.

`O=C(O)CCC(=O)N1CCc2cc(S(=O)(=O)N3CC=C(c4ccccc4)CC3)ccc21`: the growth inhibition was 5.99% in assay [1] and 4.92% in assay [2]. For the same compound, in assay [3], the viability increase was -2.14%. Further, the viability was 104% in assay [4] and 93.9% in assay [5]. Besides, the inhibition in assay [6] was 3.79%. Also, the RAM network inhibition in assay [7] was 7.9%.

For the compound `N#Cc1ccccc1N=C1CCCN1Cc1ccccc1`, the growth inhibition is -3.08% in assay [1] and 9.46% in assay [2]. In addition, in assay [3], the viability increase was 0.25%. Moreover, the viability is 88.8% in assay [4] and 95.2% in assay [5]. Moreover, in assay [6], the inhibition was 0.63%. In addition, the RAM network inhibition in assay [7] is 4.48%.

Regarding `CN1C(=O)c2cccc(NC(=O)C3CCCCC3)c2C1=O`, the growth inhibition in assay [1] is -7.12%; in assay [2], 6.03%. Moreover, the viability increase in assay [3] is -1.21%. The viability was 107% in assay [4] and 93% in assay [5]. Also, the inhibition in assay [6] is 0.445%. For the same compound, in assay [7], the RAM network inhibition is -0.16%.

Regarding `O=c1c2cnn(-c3ccccc3)c2ncn1Cc1ccccc1F`, the growth inhibition in assay [1] is -1.06%; in assay [2], 9.05%. Also, the viability increase in assay [3] is -0.65%. The values for the viability in assay [4] and in assay [5] were 93% and 88.6%, respectively. Moreover, the inhibition in assay [6] is -0.06%. Besides, the RAM network inhibition in assay [7] was 4.95%.

`COc1cccc(-c2nnc(NC(=O)C3CCCCC3)o2)c1`: the growth inhibition was -14% in assay [1] and -2.06% in assay [2]. In addition, the viability increase in assay [3] was -3.8%. The viability was 83.5% in assay [4] and 85.7% in assay [5]. Also, the inhibition in assay [6] was 1.85%. Besides, in assay [7], the RAM network inhibition is 1.88%.

As to `CC1(C)CC(=O)C(C=Nc2ccccc2)=C(O)C1`, the figures for the growth inhibition in assay [1] and in assay [2] were -7.81% and 1.81%, respectively. Moreover, the viability increase in assay [3] was -1.32%. In addition, the viability was 98.1% in assay [4] and 96.2% in assay [5]. Also, the inhibition in assay [6] was 2.92%. Besides, the RAM network inhibition in assay [7] was 1.59%.

Consider `O=C(NCCc1cn2ccsc2n1)c1cccs1`, for which the growth inhibition in assay [1] was -14.1%; in assay [2] it was -12.4%. The viability increase in assay [3] is -1.75%. Also, the figures for the viability in assay [4] and in assay [5] were 105% and 102%, respectively. Further, the inhibition in assay [6] is 1.29%. The RAM network inhibition in assay [7] is 3.51%.

Regarding `O=C(Nc1ccc(Br)cc1)c1cnccn1`, the results for the growth inhibition in assay [1] and in assay [2] were -12.7% and -21.8%, respectively. The viability increase in assay [3] is -0.6%. In addition, the results for the viability in assay [4] and in assay [5] were 98.1% and 94.4%, respectively. In addition, the inhibition in assay [6] was 1.59%. The RAM network inhibition in assay [7] was 4.87%.

With `Cn1c(C(=O)N2CCN(C(=O)c3ccco3)CC2)cc2c(=O)n(C)c3ccccc3c21`, the growth inhibition in assay [1] is -3.88%; in assay [2], 5.88%. The viability increase in assay [3] was -4.21%. In addition, the viability in assay [4] is 92.9%; in assay [5], 87%. Moreover, the inhibition in assay [6] was 0.83%. Further, in assay [7], the RAM network inhibition is 2.87%.
